In ChEMBL document CHEMBL1126247, “Iodoaminopotentidine and related compounds: a new class of ligands with high affinity and selectivity for the histamine H2 receptor” (J Med Chem, 1992):
Values belong to the compound of their own block, whether it stands above or below them.

Legend:
[1] = Inhibition of the positive chronotropic response (H2-antagonism) of guinea pig right atrium relative to cimetidine.; type: functional, Cavia porcellus, Cardiac atrium
[2] = target: Histamine H2 receptor (Cavia porcellus) (UniProt P47747); test: Histamine H2 receptor antagonistic activity at a concentration of 30 uM on the isolated guinea pig right atrium.; type: functional, tissue-based; details: Cardiac atrium
Chain of Histamine H2 receptor (Cavia porcellus) (P47747 whole entry): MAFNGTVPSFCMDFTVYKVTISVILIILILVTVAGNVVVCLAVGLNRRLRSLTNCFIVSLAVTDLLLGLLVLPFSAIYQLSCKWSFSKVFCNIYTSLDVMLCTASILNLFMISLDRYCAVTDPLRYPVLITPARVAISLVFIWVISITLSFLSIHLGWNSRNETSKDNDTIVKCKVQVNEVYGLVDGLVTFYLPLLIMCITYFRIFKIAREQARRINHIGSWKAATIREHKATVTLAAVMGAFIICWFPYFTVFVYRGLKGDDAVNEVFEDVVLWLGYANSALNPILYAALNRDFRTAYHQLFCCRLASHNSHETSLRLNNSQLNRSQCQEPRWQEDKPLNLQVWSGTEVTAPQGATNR

[3] = target: Histamine H2 receptor (Cavia porcellus) (UniProt P47747); test: Histamine H2 receptor antagonistic activity at a concentration of 0.3 uM on the isolated guinea pig right atrium; type: functional, tissue-based; details: Cardiac atrium
[4] = target: Histamine H2 receptor (Cavia porcellus) (UniProt P47747); test: Potency to inhibit the positive chronotropic response (H2-antagonism) of guinea pig right atrium relative to cimetidine.; type: functional, tissue-based; details: Cardiac atrium
[5] = target: Muscarinic acetylcholine receptor M3 (Cavia porcellus) (UniProt Q8VH26); details: 10 uM
Chain of Muscarinic acetylcholine receptor M3 (Cavia porcellus) (Q8VH26 1-587): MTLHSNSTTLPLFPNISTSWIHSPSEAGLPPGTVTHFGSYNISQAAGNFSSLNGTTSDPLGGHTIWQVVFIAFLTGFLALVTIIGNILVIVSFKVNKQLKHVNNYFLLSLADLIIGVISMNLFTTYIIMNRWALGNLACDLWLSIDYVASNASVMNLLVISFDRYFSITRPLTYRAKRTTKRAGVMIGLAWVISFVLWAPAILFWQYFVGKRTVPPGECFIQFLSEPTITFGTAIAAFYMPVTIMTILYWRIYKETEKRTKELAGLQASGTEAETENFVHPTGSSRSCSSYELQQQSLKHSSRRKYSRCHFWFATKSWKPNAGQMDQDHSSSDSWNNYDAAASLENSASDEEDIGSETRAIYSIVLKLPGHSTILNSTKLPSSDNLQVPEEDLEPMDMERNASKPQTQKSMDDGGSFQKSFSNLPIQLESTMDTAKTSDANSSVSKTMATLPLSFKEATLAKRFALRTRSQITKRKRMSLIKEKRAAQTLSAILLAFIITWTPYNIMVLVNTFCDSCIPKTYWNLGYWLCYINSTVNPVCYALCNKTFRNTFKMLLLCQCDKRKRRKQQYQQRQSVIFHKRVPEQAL

[6] = target: Histamine H2 receptor (Cavia porcellus) (UniProt P47747); details: Cardiac atrium
[7] = target: Histamine H1 receptor (Cavia porcellus) (UniProt P31389); test: Histamine H1 receptor antagonistic activity on the isolated guinea pig ileum determined by Schild plot.
Target sequence in this assay (P31389 whole entry, looked up): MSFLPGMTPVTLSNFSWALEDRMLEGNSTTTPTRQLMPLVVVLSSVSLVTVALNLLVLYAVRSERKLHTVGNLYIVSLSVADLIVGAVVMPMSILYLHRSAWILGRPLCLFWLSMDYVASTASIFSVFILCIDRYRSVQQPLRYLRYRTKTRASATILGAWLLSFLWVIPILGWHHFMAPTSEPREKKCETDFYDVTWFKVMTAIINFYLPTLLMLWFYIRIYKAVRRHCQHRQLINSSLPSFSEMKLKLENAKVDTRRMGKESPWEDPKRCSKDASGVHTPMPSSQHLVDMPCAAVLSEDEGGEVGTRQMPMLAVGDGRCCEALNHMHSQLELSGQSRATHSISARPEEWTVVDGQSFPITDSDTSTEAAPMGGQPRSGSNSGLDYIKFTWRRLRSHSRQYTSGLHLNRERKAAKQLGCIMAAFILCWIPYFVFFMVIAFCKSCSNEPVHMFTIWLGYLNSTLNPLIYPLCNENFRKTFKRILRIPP

[8] = target: Histamine H1 receptor (Cavia porcellus) (UniProt P31389); test: (§1) Histamine H1 receptor antagonistic activity on the isolated guinea pig ileum determined by Schild plot.; type: functional, tissue-based
Procedure, shortened: (§2)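 Whole proximal guinea pig ileum segments in Tyrode's solution gassed with 95% O2/5% CO2, isotonic recording at 10 mN load. Cumulative histamine (0.01-3 μM) curves. Antagonist applied 10 min before the curve. pK_B from concentration ratio, or pA2 by Schild plot.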
Target sequence in this assay (P31389 whole entry): as the sequence (P31389 whole entry, looked up) above

[9] = target: Histamine H1 receptor (Cavia porcellus, UniProt P31389); test: as §1; type: functional, tissue-based; details: read-out: pA2 (converted); procedure, shortened: as §2
Chain of Histamine H1 receptor (P31389 whole entry): as the sequence (P31389 whole entry, looked up) above

[10] = target: Histamine H2 receptor (Cavia porcellus) (UniProt P47747); test: Histamine H2 receptor antagonistic activity at concentrations of 0.03 and 0.1 uM on the isolated guinea pig right atrium.; type: functional, tissue-based; details: Cardiac atrium
[11] = target: Muscarinic acetylcholine receptor M3 (Cavia porcellus, UniProt Q8VH26); test: muscarinic acetylcholine receptor M3-antagonistic activity on the isolated guinea pig ileum determined by Schild plot.; type: functional, tissue-based; details: read-out: pA2 (converted)
Chain of Muscarinic acetylcholine receptor M3 (Q8VH26 whole entry): as the sequence (Q8VH26 1-587) above
Procedure, shortened: (§3)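 Guinea pig proximal ileum, isotonic recording under a 10 mN load in gassed Tyrode's solution. Cumulative carbachol (3-300 nM) curves as reference agonist. Antagonist incubated 10 min. pK_B calculated from concentration ratio, or pA2 by Schild plot.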

[12] = target: Muscarinic acetylcholine receptor M3 (Cavia porcellus) (UniProt Q8VH26); test: muscarinic acetylcholine receptor M3 antagonistic activity on the isolated guinea pig ileum determined by Schild plot.; type: functional, tissue-based; procedure, shortened: as §3
[13] = target: Histamine H2 receptor (Cavia porcellus) (UniProt P47747); test: Inhibition of the positive chronotropic response (histamine H2 receptor antagonism) of guinea pig right atrium relative to cimetidine.; type: functional, tissue-based; details: Cardiac atrium
[14] = target: T1, Histamine H2 receptor (Cavia porcellus, UniProt P47747); test: Histamine H2 receptor antagonistic activity on the isolated guinea pig right atrium.; details: read-out: pA2 (converted)
T1 sequence (P47747 whole entry): as the sequence (P47747 whole entry) above

[15] = target: Serotonin 2 (5-HT2) receptor (Rattus norvegicus) (UniProt P30994+P08909+P14842); test: (§4) 5-hydroxytryptamine 2 receptor antagonistic activity on the rat tail artery determined by Schild plot.; type: functional, tissue-based
Chain of Serotonin 2 (5-HT2) receptor (Rattus norvegicus) (P08909 whole entry, looked up): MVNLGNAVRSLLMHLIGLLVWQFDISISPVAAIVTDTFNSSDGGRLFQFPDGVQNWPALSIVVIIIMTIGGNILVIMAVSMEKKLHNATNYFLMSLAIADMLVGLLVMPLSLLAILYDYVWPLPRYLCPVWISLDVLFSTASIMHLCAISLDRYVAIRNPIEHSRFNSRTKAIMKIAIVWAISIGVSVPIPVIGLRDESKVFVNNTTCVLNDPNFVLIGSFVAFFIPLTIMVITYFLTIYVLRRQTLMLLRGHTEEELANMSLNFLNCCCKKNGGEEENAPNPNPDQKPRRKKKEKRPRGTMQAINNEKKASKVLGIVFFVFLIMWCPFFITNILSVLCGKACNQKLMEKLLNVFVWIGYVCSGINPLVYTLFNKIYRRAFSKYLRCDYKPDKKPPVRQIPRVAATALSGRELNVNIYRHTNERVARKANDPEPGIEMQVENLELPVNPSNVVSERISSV
Chain of Serotonin 2 (5-HT2) receptor (Rattus norvegicus) (P14842 whole entry, looked up): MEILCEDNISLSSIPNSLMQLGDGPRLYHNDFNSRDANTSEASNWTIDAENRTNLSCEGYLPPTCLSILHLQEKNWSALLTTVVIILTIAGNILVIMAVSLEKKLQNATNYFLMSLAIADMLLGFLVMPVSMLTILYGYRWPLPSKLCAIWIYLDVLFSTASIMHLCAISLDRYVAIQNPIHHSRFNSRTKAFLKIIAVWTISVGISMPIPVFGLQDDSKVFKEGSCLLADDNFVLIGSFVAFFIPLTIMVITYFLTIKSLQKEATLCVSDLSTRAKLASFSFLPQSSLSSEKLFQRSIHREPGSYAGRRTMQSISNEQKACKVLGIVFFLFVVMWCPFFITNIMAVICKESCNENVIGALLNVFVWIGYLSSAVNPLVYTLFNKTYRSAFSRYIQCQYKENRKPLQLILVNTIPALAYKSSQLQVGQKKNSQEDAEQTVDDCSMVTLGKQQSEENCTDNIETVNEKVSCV
Chain of Serotonin 2 (5-HT2) receptor (Rattus norvegicus) (P30994 whole entry, looked up): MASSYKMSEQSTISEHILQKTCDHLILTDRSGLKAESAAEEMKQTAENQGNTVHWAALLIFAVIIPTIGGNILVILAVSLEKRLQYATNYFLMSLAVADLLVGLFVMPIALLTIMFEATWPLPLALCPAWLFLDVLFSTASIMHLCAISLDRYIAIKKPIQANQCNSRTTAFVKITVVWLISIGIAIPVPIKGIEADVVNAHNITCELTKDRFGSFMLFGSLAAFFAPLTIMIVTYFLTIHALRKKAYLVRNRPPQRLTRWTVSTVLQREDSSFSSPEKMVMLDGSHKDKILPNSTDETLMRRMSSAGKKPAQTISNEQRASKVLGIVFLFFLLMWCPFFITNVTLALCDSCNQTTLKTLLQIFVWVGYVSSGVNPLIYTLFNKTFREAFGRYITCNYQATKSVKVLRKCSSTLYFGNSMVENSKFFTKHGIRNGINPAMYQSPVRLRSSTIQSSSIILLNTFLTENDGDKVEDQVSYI
Procedure, shortened: (§5)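 Endothelium-denuded ventral tail artery segments from male Wistar rats (280-350 g), resting force 5 mN, 120 min equilibration with one 1 μM 5-HT priming. Two to three cumulative 5-HT (0.01-10 μM) curves per preparation.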

[16] = target: Serotonin 2 (5-HT2) receptor (Rattus norvegicus, UniProt P30994+P08909+P14842); test: as §4; type: functional, tissue-based; procedure, shortened: as §5
[17] = target: Adrenergic receptor alpha-1 (Rattus norvegicus) (UniProt P15823+P23944+P43140); test: (§6) Alpha-1 adrenergic receptor antagonistic activity on the rat aorta determined by Schild plot.; type: functional, tissue-based
Procedure, shortened: (§7)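 Endothelium-denuded thoracic aortic rings from the same rats, mounted isometrically, resting force 20 mN. Equilibration 140 min with two primings of 0.1 μM (R)-phenylephrine. Cumulative (R)-phenylephrine (0.003-10 μM) curves recorded with 1 μM (±)-propranolol present.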

[18] = target: T2, Adrenergic receptor alpha-1 (Rattus norvegicus, UniProt P15823+P23944+P43140); test: as §6; type: functional, tissue-based; procedure, shortened: as §7
T2 sequence (P15823 whole entry): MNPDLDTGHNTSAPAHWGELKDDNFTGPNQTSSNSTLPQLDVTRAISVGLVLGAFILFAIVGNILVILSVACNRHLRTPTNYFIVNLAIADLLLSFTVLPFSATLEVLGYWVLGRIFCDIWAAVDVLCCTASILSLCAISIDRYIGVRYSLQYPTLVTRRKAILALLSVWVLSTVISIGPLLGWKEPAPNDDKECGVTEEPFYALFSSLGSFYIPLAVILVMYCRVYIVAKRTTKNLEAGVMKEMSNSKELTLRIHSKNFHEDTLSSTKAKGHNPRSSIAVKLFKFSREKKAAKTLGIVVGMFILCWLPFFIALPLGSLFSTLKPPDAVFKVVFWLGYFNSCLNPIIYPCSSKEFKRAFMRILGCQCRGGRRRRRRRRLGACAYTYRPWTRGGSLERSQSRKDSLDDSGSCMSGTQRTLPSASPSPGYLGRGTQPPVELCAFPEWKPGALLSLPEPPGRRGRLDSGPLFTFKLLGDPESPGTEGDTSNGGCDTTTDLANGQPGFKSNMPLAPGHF
T2 sequence (P23944 whole entry): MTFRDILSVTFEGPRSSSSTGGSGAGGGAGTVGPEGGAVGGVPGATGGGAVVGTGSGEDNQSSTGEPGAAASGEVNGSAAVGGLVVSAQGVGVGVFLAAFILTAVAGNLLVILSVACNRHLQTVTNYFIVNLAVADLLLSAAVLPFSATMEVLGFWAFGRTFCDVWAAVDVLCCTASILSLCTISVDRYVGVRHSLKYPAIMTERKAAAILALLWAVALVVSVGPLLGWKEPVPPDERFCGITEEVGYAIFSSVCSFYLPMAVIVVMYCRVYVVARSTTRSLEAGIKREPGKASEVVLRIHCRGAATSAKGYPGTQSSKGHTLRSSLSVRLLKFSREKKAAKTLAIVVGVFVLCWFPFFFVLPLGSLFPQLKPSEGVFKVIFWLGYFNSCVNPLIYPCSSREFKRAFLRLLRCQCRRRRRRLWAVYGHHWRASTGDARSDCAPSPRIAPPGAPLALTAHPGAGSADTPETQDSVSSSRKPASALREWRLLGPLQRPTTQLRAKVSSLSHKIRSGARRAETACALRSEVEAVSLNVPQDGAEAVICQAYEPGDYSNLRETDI
T2 sequence (P43140 whole entry): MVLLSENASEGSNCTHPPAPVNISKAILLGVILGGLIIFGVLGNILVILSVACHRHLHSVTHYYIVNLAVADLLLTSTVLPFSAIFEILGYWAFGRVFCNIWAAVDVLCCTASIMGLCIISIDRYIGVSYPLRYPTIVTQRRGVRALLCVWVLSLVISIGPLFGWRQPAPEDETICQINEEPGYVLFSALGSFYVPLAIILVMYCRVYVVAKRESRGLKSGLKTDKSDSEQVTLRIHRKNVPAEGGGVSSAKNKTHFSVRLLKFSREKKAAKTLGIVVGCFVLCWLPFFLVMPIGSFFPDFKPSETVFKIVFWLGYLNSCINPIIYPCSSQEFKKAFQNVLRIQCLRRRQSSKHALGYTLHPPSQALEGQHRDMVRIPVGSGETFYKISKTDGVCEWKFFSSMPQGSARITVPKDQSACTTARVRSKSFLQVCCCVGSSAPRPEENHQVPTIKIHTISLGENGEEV

[19] = target: Beta-1 adrenergic receptor (Cavia porcellus) (UniProt B0FL73); test: Beta-1 Adrenergic receptor antagonistic activity at concentrations of 10 and 30 uM on the isolated guinea pig right atrium.; type: functional, tissue-based; details: Cardiac atrium
Chain of Beta-1 adrenergic receptor (Cavia porcellus) (B0FL73 1-467): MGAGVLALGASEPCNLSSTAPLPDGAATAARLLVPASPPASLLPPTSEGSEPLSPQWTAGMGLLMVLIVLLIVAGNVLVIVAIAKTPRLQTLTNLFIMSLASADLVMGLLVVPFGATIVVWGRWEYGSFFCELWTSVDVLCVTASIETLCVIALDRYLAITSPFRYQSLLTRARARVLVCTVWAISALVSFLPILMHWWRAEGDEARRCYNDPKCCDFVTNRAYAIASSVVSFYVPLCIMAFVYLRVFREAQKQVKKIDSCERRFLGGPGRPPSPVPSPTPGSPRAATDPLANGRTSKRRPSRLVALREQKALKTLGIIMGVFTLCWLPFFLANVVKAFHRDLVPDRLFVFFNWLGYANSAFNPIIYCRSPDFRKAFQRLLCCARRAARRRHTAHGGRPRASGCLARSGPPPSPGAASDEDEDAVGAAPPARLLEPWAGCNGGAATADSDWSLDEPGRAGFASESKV
Procedure, shortened: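 Spontaneously beating guinea pig right atrium, isometric recording of chronotropic response. Cumulative isoprenaline (0.1-30 nM) curves as reference agonist. Incubation handled as in the H2 protocol. pK_B = -log[antagonist] + log(concentration ratio - 1).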

[20] = target: Histamine H1 receptor (Cavia porcellus) (UniProt P31389); test: Histamine H1 receptor antagonistic activity at a concentration of 3 and 10 uM on the isolated guinea pig iluem.; type: functional; procedure, shortened: as §2
Target sequence in this assay (P31389 whole entry): as the sequence (P31389 whole entry, looked up) above

[21] = target: Histamine H2 receptor (Cavia porcellus) (UniProt P47747); test: Histamine H2 receptor antagonistic activity on the isolated guinea pig right atrium determined by Schild plot.; type: functional, tissue-based; details: Cardiac atrium
[22] = target: Histamine H2 receptor (Cavia porcellus) (UniProt P47747); test: Histamine H2 receptor antagonistic activity at concentrations of 0.03,0.1 and 0.3 uM on the isolated guinea pig right atrium.; type: functional, tissue-based; details: Cardiac atrium
[23] = target: Muscarinic acetylcholine receptor M3 (Cavia porcellus) (UniProt Q8VH26); test: muscarinic acetylcholine receptor M3 antagonistic activity at concentrations of 10 and 30 uM on the isolated guinea pig iluem.; type: functional; procedure, shortened: as §3
[24] = target: T1, Histamine H2 receptor; test: Inhibition of [125I]APT binding to H2 receptors in guinea pig cerebral membranes.; type: cell membranes
Procedure, shortened: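 Striatal membranes from male Hartley guinea pigs (200-300 g) in 50 mM sodium/potassium phosphate, pH 7.5, with 0.1% gelatin. Stopped with cold buffer containing 0.1% BSA, then filtered on polyethylenimine-treated glass-fiber filters and γ-counted. Azido compounds handled under dim light.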

[25] = target: Histamine H2 receptor (Cavia porcellus) (UniProt P47747); test: Histamine H2 receptor antagonism at a concentration of 1 umolar on the isolated guinea pig right atrium.; type: functional, tissue-based; details: Cardiac atrium
[26] = target: Muscarinic acetylcholine receptor M3 (Cavia porcellus) (UniProt Q8VH26); test: Muscarinic acetylcholine receptor M3 antagonistic activity at concentrations of 10 and 30 uM on the isolated guinea pig iluem.; type: functional; procedure, shortened: as §3
[27] = target: Histamine H2 receptor (Cavia porcellus) (UniProt P47747); test: Histamine H2 receptor antagonistic activity at concentrations of 0.1,0.3 and 1 uM on the isolated guinea pig right atrium.; type: functional, tissue-based; details: Cardiac atrium
[28] = target: Histamine H2 receptor (Cavia porcellus) (UniProt P47747); test: Histamine H2 receptor antagonistic activity at a concentration of 0.03 and 1 uM on the isolated guinea pig right atrium.; type: functional, tissue-based; details: Cardiac atrium
[29] = target: Histamine H2 receptor (Cavia porcellus) (UniProt P47747); test: Histamine H2 receptor antagonistic activity at a concentration of 0.1 uM on the isolated guinea pig right atrium.; type: functional, tissue-based; details: Cardiac atrium

SMILES: N#CN/C(=N\CCCOc1cccc(CN2CCCCC2)c1)N1CCN(C(=O)c2ccccc2)CC1
Relative potency [1]: 6%
pKB [2]: 5.16

SMILES: N#CN/C(=N\CCNC(=O)c1cc(I)c(N)c(I)c1)NCCCOc1cccc(CN2CCCCC2)c1
Slope [8]: 0.91
Kb [9]: 1580 nM
pKB [10]: 7.79
Kb [11]: 1700 nM
Slope [12]: 1.04
Relative potency [13]: 2460%
Kb [14]: 16.2 nM

SMILES: N#CN/C(=N\CCNc1ccccc1[N+](=O)[O-])NCCCCOc1cccc(CN2CCCCC2)c1
pKB [28]: 8.04
Relative potency [13]: 4360%

SMILES: N#CN/C(=N\CCNc1ccccc1[N+](=O)[O-])NCCCOc1cccc(CN2CCCCC2)c1
pKB [29]: 7.45
Relative potency [13]: 1120%

Continued, values first:

pKB [3]: 7.57
Relative potency [4]: 1480%
pKB [5]: 5.61
pKB [6]: 7.62
Slope [7]: 1.25
SMILES: N#CN/C(=N\CCNC(=O)c1cccc(I)c1)NCCCOc1cccc(CN2CCCCC2)c1

Slope [15]: 1.09
pA2 [16]: 6.06
Slope [17]: 1.29
pA2 [18]: 5.59
pKB [19]: 4.77
pKB [20]: 5.96
Slope [21]: 0.9
pKB [22]: 7.52
pKB [23]: 5.49
Relative potency [13]: 1440%
SMILES: N#CN/C(=N\CCNC(=O)c1ccc(N)c(I)c1)NCCCOc1cccc(CN2CCCCC2)c1

Kb [9]: 26900 nM
Ki [24]: 9.77 nM
Slope [21]: 1.09
pKB [25]: 7.22
pKB [26]: 5.16
pKB [27]: 7.28
Relative potency [4]: 660%
Slope [7]: 0.88
SMILES: N#CN/C(=N\CCNC(=O)c1ccc(N)cc1)NCCCOc1cccc(CN2CCCCC2)c1 [AMINOPOTENTIDINE]
